Test results taken from publication PMC3445775 (Hepatology (Baltimore, Md.), 2012).
Entries after “also recorded” stand apart in the source; their conditions may differ.

Legend:
human FATP5 = target: T1, human FATP5 (Homo sapiens, UniProt Q9Y2P5); type: cell-based
T1 sequence (Q9Y2P5 1-690): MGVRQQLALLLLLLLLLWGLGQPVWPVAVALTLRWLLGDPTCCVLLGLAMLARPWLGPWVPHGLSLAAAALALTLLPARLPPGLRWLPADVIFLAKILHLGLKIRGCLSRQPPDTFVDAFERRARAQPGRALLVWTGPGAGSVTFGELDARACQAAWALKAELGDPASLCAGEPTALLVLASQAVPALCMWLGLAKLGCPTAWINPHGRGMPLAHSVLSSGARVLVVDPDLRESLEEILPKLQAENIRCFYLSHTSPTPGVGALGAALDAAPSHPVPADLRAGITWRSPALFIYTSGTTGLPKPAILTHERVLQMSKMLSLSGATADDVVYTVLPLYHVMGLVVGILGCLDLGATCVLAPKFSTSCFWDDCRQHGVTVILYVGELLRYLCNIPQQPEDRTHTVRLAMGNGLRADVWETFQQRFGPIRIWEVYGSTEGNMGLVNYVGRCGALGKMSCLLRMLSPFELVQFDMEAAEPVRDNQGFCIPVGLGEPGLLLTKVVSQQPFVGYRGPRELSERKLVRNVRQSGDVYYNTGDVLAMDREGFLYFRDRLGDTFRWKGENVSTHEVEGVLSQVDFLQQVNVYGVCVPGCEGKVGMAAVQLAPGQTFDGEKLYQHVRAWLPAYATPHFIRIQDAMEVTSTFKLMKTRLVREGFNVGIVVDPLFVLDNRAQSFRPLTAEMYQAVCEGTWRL
Method in brief: (§1)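 HEK-293 cells stably expressing human FATP4, FATP2 or FATP5 were maintained in DMEM/10% FBS with 1 mg/ml G418. Cells were plated at 30,000–50,000/well overnight to 50–70% confluency. They were preincubated 30 min (5% CO2) with test compound, diluted from DMSO stock into HBSS with 20 mM HEPES, 4.5 g/L glucose and 0.1% fatty-acid-free BSA. Compound in quencher mix containing 2 μM C1-BODIPY-C12 was then added. Fluorescence (ex 488/em 515 nm, bottom read) was recorded every 2 min for 2 h, and uptake velocities were derived by linear regression.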

human FATP2 = human FATP2 (Homo sapiens, UniProt O14975); type: cell-based
Method in brief: as §1

hsFATP4 = hsFATP4 (Homo sapiens, UniProt Q6P1M0); assay: Quencher-based LCFA uptake assay, FATP4 expressing 293 cells; type: cell-based; settings: result in words
hsFATP4, sequence (Q6P1M0 whole entry): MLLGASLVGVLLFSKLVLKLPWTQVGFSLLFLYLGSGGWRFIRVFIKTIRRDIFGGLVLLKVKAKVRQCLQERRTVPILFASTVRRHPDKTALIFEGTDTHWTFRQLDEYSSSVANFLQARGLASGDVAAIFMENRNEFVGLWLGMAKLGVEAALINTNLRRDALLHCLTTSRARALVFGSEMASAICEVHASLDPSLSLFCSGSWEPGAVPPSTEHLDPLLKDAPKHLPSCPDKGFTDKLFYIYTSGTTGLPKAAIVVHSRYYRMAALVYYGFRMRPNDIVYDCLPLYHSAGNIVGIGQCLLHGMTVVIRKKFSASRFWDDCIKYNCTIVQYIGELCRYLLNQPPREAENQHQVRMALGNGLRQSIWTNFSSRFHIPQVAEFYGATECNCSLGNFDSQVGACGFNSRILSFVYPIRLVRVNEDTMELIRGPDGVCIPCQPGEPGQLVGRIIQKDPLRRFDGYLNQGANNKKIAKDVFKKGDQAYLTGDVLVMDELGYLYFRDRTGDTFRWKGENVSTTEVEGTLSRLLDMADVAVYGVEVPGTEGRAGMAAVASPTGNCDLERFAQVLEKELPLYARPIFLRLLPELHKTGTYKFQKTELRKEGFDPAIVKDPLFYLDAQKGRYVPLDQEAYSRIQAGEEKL
Method in brief: as §1

FATP5 and FATP2 = assay: Inhibition reversibility assay; type: cell-based, human; settings: 30 min treatment followed by brief washes with PBS
293 cells = assay: XTT toxicity assay, stable 293 cell lines; type: cell-based, human; settings: 48 hours
Method in brief: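 Stable 293 cells in DMEM/FBS were incubated overnight in 5% CO2. The indicated test compound or DMSO control was added, and after a further 48 h viability was measured with an XTT kit per the manufacturer's instructions.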

[1] = test system: primary mouse hepatocytes from C57Bl/6 animals; assay: Quencher based LCFA uptake assay, wild-type mouse primary hepatocytes; type: cell-based
[2] = test system: primary hepatocytes from FATP5-null animals; assay: Quencher based LCFA uptake assay, FATP5-null mouse primary hepatocytes; type: cell-based; settings: FATP5 KO
Method in brief: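 Primary hepatocytes from FATP5-null mice were isolated by portal-vein perfusion and collagenase digestion. Viability was checked by trypan blue, and cells were plated on collagen (150,000 cells/well) in DMEM/FBS with insulin-transferrin-selenium overnight. Test compound from DMSO stock in HBSS (20 mM HEPES, 4.5 g/L glucose, 0.1% fatty-acid-free BSA) was applied for 30 min. It was replaced by the same compound in quencher mix with 2 μM C1-BODIPY-C12. Bottom-read fluorescence (ex 488/em 515 nm) was taken every 2 min for 2 h, and velocities were obtained by linear regression.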

[3] = test system: primary mouse hepatocytes; assay: XTT viability of primary mouse hepatocytes; type: cell-based; settings: 48 hour treatment
[4] = test system: Mouse primary hepatocytes; assay: Uptake assay of radiolabeled compounds, primary hepatocytes; type: cell-based; settings: 5 μM DCA
hepatic LCFA uptake = assay: Non-radioactive in vivo hepatic LCFA uptake assay; design: species or system mouse
[5] = test system: hepatic triglyceride accumulation; assay: Chronic bile acid injection during high-fat diet; type: in vivo, mouse; settings: 3.2 mg/kg s.c. daily
Method in brief: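 Individually housed mice on a high-fat diet (60% calories from fat) received daily s.c. injections of test compound, 3.2 mg/kg in 20 μl DMSO, above the right hip for 47 days. Controls received DMSO vehicle. Mice were fasted 4 h and euthanised with CO2, and injection sites were checked for precipitate. Liver lysates were assayed for protein (BCA) and TAG.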

hepatic TAG content = assay: 7 week bile acid supplemented high-fat diet feeding; type: in vivo, mouse
[6] = test system: acute liver LCFA absorption; assay: 1 week DCA/high-fat food feeding pilot; type: in vivo, mouse
[7] = test system: intestinal fatty acid absorption; assay: Non-radioactive intestinal in vivo LCFA absorption assay; design: species or system mouse; settings: gavage of olive oil/BODIPY-FFA with 0.05% DCA
Method in brief: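 Mice were gavaged with 200 μl of olive oil/20 μM BODIPY-FFA containing 0% or 0.05% bile acid. Blood was drawn at 0, 30, 60, 120 and 240 min after gavage, and serum fluorescence at 515 nm was read on a plate reader.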

TGR5 = settings: ref [33], [34]; cited from earlier work
[8] = test system: primary human hepatocytes; assay: FACS-based LCFA uptake assay, primary human hepatocytes; type: cell-based; settings: 10 or 100 μM, viable cells
Method in brief: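 Suspended primary human hepatocytes were pretreated with test compound at 10 or 100 μM in DMEM (37°C, 5% CO2, 30 min). C1-BODIPY-C12 bound to 0.1% BSA was then added to a final 2 μM for 30 min at 37°C. Uptake was stopped on ice, and cells were centrifuged at 4°C and resuspended in cold PBS. Propidium iodide was added, and mean BODIPY fluorescence of 5000 viable PI-negative cells was taken from histogram plots.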

[9] = oral administration of UDCA; ref [41]; cited from earlier work
NASH = settings: cited from earlier work
[10] = 0.5mg/g in high fat food, 7 weeks

C[C@H](CCC(=O)O)[C@H]1CC[C@H]2[C@@H]3CC[C@@H]4C[C@H](O)CC[C@]4(C)[C@H]3C[C@H](O)[C@]12C [DCA, deoxycholic acid]
IC50 (human FATP5): 0.19 µM | IC50 (human FATP2): 5 µM | inhibition of FATP4 LCFA uptake (hsFATP4): neither DCA, UDCA, nor LCA inhibited; also recorded: No inhibition | Reversible Inhibition (FATP5 and FATP2): reversible and Yes | toxicity (XTT assay) (293 cells): did not display any cytotoxicity | inhibition of LCFA uptake by primary mouse hepatocytes [1]: inhibited hepatocyte LCFA uptake significantly | inhibition of LCFA uptake by FATP5-null primary hepatocytes [2]: abolished | cytotoxicity to primary mouse hepatocytes (XTT) [3]: not associated with toxicity | uptake of 2-deoxy-D-[3H]glucose/glucose mix [4]: without affecting uptake | uptake of radiolabeled fatty acids ([4]; 20 μM fatty acid): inhibit the uptake of a wide range of fatty acids | effect on in vivo hepatic LCFA uptake in FATP5 KO (hepatic LCFA uptake; FATP5 KO mice, 6.4mg/kg): abolished | effect on in vivo hepatic LCFA uptake (hepatic LCFA uptake; WT mice, acute injection): inhibitory effect was observed | acute reduction of hepatic LCFA uptake (hepatic LCFA uptake; in vivo, DCA injections): 31% | body weight ([5]; 47 days): nor did it affect food consumption or body weight | food consumption ([5]; 47 days): nor did it affect food consumption or body weight | respiration ([5]; 47 days): neither triggered an increase in respiration | reduction in the triglyceride content of the liver ([5]; 47 days, WT): 68% | triglyceride content of the liver ([5]; 47 days, WT, vehicle 6.6): 2.1 mg TAG/g protein | liver TAG in FATP5-null animals ([5]; FATP5-null): did not cause a further reduction in liver TAG | body weight (hepatic TAG content; [10]): Neither DCA nor LCA feeding resulted in changes | caloric output over a 36h period (hepatic TAG content; [10]): Neither DCA nor LCA feeding resulted in changes | food intake (hepatic TAG content; [10]): Neither DCA nor LCA feeding resulted in changes | respiratory rate (hepatic TAG content; [10]): Neither DCA nor LCA feeding resulted in changes | lipid droplets in BODIPY-stained liver sections (hepatic TAG content; 0.05% DCA in high-fat diet): markedly reduced lipid droplets | hepatotoxicity or fibrosis (ALT/AST assays, liver morphology) (hepatic TAG content; 0.05% DCA in high-fat diet, 49 days): did not lead to hepatotoxicity or fibrosis | reduction in hepatic TAG content (hepatic TAG content; 0.05% in high-fat diet, 7 weeks): approximately 50% | acute liver LCFA absorption ([6]; DCA 0 to 0.2% in high-fat food): dose dependent reduction | circulating liver enzymes (serum AST) ([6]; DCA 0 to 0.2% in high-fat food): without causing a detectable increase | circulating lipids in the form of TAG and cholesterol ([6]; dietary DCA 0.03%-0.4%): unchanged | intestinal fatty acid absorption (labeled fatty acid in the circulation) [7]: not suppressed; also recorded: no significant effect | TGR5 activation (TGR5): activate TGR5 equally

C[C@H](CCC(=O)O)[C@H]1CC[C@H]2[C@@H]3[C@@H](O)C[C@@H]4C[C@H](O)CC[C@]4(C)[C@H]3CC[C@]12C [UDCA, ursodeoxycholic acid, reference compound]
IC50 (human FATP5): 5 µM | inhibition of FATP4 LCFA uptake (hsFATP4): neither DCA, UDCA, nor LCA inhibited; also recorded: No inhibition | Reversible Inhibition (FATP5 and FATP2): Yes | inhibition of LCFA uptake by primary human hepatocytes [8]: inhibited LCFA uptake | inhibition of LCFA uptake by primary mouse hepatocytes [1]: inhibited LCFA uptake | inhibition of LCFA uptake by FATP5-null primary hepatocytes [2]: failed to inhibited LCFA uptake | cytotoxicity to primary mouse hepatocytes (XTT) [3]: without any detectable cytotoxic effects | circulating UDCA levels [9]: over 17 μM | effect on hepatosteatosis and NASH versus placebo (NASH; 13–15 mg/kg/day over 2 years, 166 patients, ref [43]): did not produce an effective result as compared to placebo | overall histology (NASH; 23–28 mg/kg/day for 18 months, 185 NASH patients, ref [44]): failed to improve the overall histology
